ChEMBL document CHEMBL4130570, “Characteristic α-Acid Derivatives from Humulus lupulus with Antineuroinflammatory Activities” (J Nat Prod, 2017)
Values belong to the molecule of their own block, whether it stands above or below them. Active and inactive are the calls of the source. The rule behind the calls is not given here.

Legend:
BV-2 [1] = assay: Cytotoxicity against mouse BV2 cells assessed as reduction in cell viability at 1 to 100 uM after 24 hrs by MTT assay; type: cell-based; settings: bv-2, 24 h
Outline: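 BV2 cells after 24 h treatment; supernatant removed, MTT 0.25 mg/mL added for 4 h at 37 °C, formazan dissolved in DMSO, absorbance read at 490 nm.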

BV-2 [2] = assay: Antineuroinflammatory activity in mouse BV2 cells assessed as inhibition of LPS-induced nitric oxide production after 24 hrs by griess assay; type: functional, cell-based; settings: BV-2, 24 h
Outline: (§1)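 BV2 microglia plated at 5 × 10^4 cells/well, exposed to compound (1, 3, 10, 30, 100 μM) together with LPS 100 ng/mL for 24 h. Nitrite in medium quantified by Griess reagent (1% sulfanilamide; 0.1% naphthylethylenediamine dihydrochloride, 2% phosphoric acid), 15 min at room temperature, absorbance 540 nm. Mean ± SE of three independent experiments.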

BV-2 [3] = assay: Antineuroinflammatory activity in mouse BV2 cells assessed as inhibition of LPS-induced nitric oxide production at 100 uM after 24 hrs by griess assay; type: functional, cell-based; outline: as §1

SMILES: CC(C)=CC[C@@]1(O)C(=O)C(C(=O)CC(C)C)=C(O)C2=C1O[C@H](C(C)(C)O)C2
Activity (BV-2 [1]): Non-Toxic

SMILES: CC(C)=CC[C@@]1(O)C(=O)C(C(=O)CC(C)C)=C(O)C2=C1O[C@@H](C(C)(C)O)C2
Activity (BV-2 [1]): Non-Toxic

SMILES: CC(C)(O)[C@H]1C[C@@](C(=O)O)([C@H]2CC(=O)OC2(C)C)C(=O)O1
Activity (BV-2 [1]): Non-Toxic

IC50 (BV-2 [2]): 57.7 µM
SMILES: COc1ccc(/C=C/C(=O)c2c(O)cc(OC)c(CC=C(C)C)c2O)cc1
Activity (BV-2 [1]): Non-Toxic

SMILES: CC(C)=CCC1=C2O[C@H](C(C)(C)O)C[C@@]2(O)C(=O)C(C(=O)CC(C)C)=C1O
Activity (BV-2 [1]): Non-Toxic

SMILES: CC(C)=CC[C@@]1(O)C(=O)C(C(=O)CC(C)C)=C(O)C2=C1OC(C)(C)[C@H](O)C2
Activity (BV-2 [1]): Non-Toxic

IC50 (BV-2 [2]): 7.92 µM
SMILES: COc1cc(O)c(CC=C(C)C)c(O)c1C(=O)/C=C/c1ccc(O)cc1 [XANTHOHUMOL]
Activity (BV-2 [1]): Non-Toxic

SMILES: CC(C)=CCc1c(O)c2c(c(C(=O)CC(C)C)c1O)O[C@H](C(C)(C)O)C2
Activity (BV-2 [1]): Non-Toxic

SMILES: CC(C)=CC[C@@]1(O)C(=O)C(C(=O)C(C)C)=C(O)C2=C1OC(C)(C)[C@@H](O)C2
inhibition (BV-2 [3]): Active
Activity (BV-2 [1]): Non-Toxic

SMILES: CC(C)=CCC1(CC=C(C)C)C(=O)C(O)=C(O)C1=O [HULUPINIC ACID]
Activity (BV-2 [1]): Non-Toxic

IC50 (BV-2 [2]): 19.5 µM
SMILES: COc1cc(O)c(CC=C(C)C)c2c1C(=O)C[C@@H](c1ccc(O)cc1)O2
Activity (BV-2 [1]): Non-Toxic

SMILES: CC(C)=CC[C@@]1(O)C(=O)C(C(=O)CC(C)C)=C(O)C2=C1OC(C)(C)[C@@H](O)C2
Activity (BV-2 [1]): Non-Toxic

SMILES: CC(C)=CCc1c(O)c2c(c(C(=O)CC(C)C)c1O)O[C@@H](C(C)(C)O)C2
Activity (BV-2 [1]): Non-Toxic

IC50 (BV-2 [2]): 21.4 µM
SMILES: CC(C)=CCc1c(O)cc(O)c2c(=O)cc(C(C)C)oc12
Activity (BV-2 [1]): Non-Toxic

SMILES: CC(C)=CC[C@@]1(O)C(=O)C(C(=O)C(C)C)=C(O)C2=C1O[C@H](C(C)(C)O)C2
Activity (BV-2 [1]): Non-Toxic

SMILES: CC1(C)C[C@@H](O)[C@@]23CC[C@H](O)[C@@](C)(CC[C@H]12)C3
Activity (BV-2 [1]): Non-Toxic
